According to ChEMBL document CHEMBL1124793, “Comparative reactivity of 1-carba-1-dethiacephalosporins with cephalosporins” (J Med Chem, 1990):
≈ marks a conversion by molar mass, not a printed value.

Test system: Escherichia coli
Assay: In vitro inhibitory activity against Escherichia coli EC14
Type: functional
Summary of the method: (§1)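 Agar dilution: compounds were diluted in 0.1 M phosphate buffer, pH 7.0, and mixed at 50 °C into Mueller–Hinton agar with 1% Bacto-Supplement C. Fresh overnight cultures were diluted to about 1 × 10^4 cells/μL and spotted at 1 μL. Plates were incubated overnight at 35 °C in ambient air. MIC (μg/mL) was the lowest concentration preventing visible growth.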

MIC [µg/mL]	Compound
64 (≈ 174 µM)	O=C(COc1ccccc1)N[C@@H]1C(=O)N2C(C(=O)O)=C(Cl)CS[C@H]12
2 (≈ 5.23 µM)	COC(=O)C1=C(C(=O)O)N2C(=O)[C@@H](NC(=O)Cc3cccs3)[C@H]2SC1
0.03 (≈ 0.0657 µM)	CO/N=C(\C(=O)N[C@@H]1C(=O)N2C(C(=O)[O-])=C(C[n+]3ccccc3)CC[C@H]12)c1csc(N)n1
0.25 (≈ 0.715 µM)	N[C@@H](C(=O)N[C@@H]1C(=O)N2C(C(=O)O)=C(Cl)CC[C@H]12)c1ccccc1 [LORACARBEF ANHYDROUS]
1 (≈ 2.74 µM)	COC(=O)C1=C(C(=O)O)N2C(=O)[C@@H](NC(=O)Cc3cccs3)[C@H]2CC1

Test system: not listed separately
Assay: Pseudo-first-order rate constant at pH 10, micro=0.5, 35 degrees Centigrade
Type: ADME
Summary of the method: (§2)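 Parent β-lactam loss followed by HPLC, starting at 3.9 × 10^-4–1 × 10^-3 M, at 35 °C and μ = 0.5. pH was held at 10 by a pH-stat adding NaOH. Pseudo-first-order rate constants were derived, with half-lives from these rates. Some runs were done at pH 11, and the constant was taken as 1/10 of the observed value, assuming proportionality to [OH].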

K [h⁻¹]	Compound
0.799	COC(=O)C1=C(C(=O)O)N2C(=O)[C@@H](NC(=O)Cc3cccs3)[C@H]2CC1

Test system: Enterobacter cloacae
Assay: In vitro inhibitory activity against Enterobacter cloacae EB5
Type: functional
Summary of the method: as §1

MIC [µg/mL]	Compound
128 (≈ 347 µM)	O=C(COc1ccccc1)N[C@@H]1C(=O)N2C(C(=O)O)=C(Cl)CS[C@H]12
128 (≈ 335 µM)	COC(=O)C1=C(C(=O)O)N2C(=O)[C@@H](NC(=O)Cc3cccs3)[C@H]2SC1
0.06 (≈ 0.131 µM)	CO/N=C(\C(=O)N[C@@H]1C(=O)N2C(C(=O)[O-])=C(C[n+]3ccccc3)CC[C@H]12)c1csc(N)n1
4 (≈ 11.4 µM)	N[C@@H](C(=O)N[C@@H]1C(=O)N2C(C(=O)O)=C(Cl)CC[C@H]12)c1ccccc1 [LORACARBEF ANHYDROUS]
128 (≈ 351 µM)	COC(=O)C1=C(C(=O)O)N2C(=O)[C@@H](NC(=O)Cc3cccs3)[C@H]2CC1

Test system: not listed separately
Assay: Pseudo-first-order rate constant at pH 10 and 35 degrees Centigrade
Type: ADME
Summary of the method: as §2

K [h⁻¹]	Compound
0.895	O=C(COc1ccccc1)N[C@@H]1C(=O)N2C(C(=O)O)=C(Cl)CS[C@H]12
6.27	COC(=O)C1=C(C(=O)O)N2C(=O)[C@@H](NC(=O)Cc3cccs3)[C@H]2SC1
0.0628	CO/N=C(\C(=O)N[C@@H]1C(=O)N2C(C(=O)[O-])=C(C[n+]3ccccc3)CC[C@H]12)c1csc(N)n1
0.0324	N[C@@H](C(=O)N[C@@H]1C(=O)N2C(C(=O)O)=C(Cl)CC[C@H]12)c1ccccc1 [LORACARBEF ANHYDROUS]

Test system: not listed separately
Assay: Half-life is evaluated
Type: ADME
Summary of the method: as §2

half-life [min]	Compound
46.4	O=C(COc1ccccc1)N[C@@H]1C(=O)N2C(C(=O)O)=C(Cl)CS[C@H]12
6.66	COC(=O)C1=C(C(=O)O)N2C(=O)[C@@H](NC(=O)Cc3cccs3)[C@H]2SC1
660	CO/N=C(\C(=O)N[C@@H]1C(=O)N2C(C(=O)[O-])=C(C[n+]3ccccc3)CC[C@H]12)c1csc(N)n1
1280	N[C@@H](C(=O)N[C@@H]1C(=O)N2C(C(=O)O)=C(Cl)CC[C@H]12)c1ccccc1 [LORACARBEF ANHYDROUS]
52	COC(=O)C1=C(C(=O)O)N2C(=O)[C@@H](NC(=O)Cc3cccs3)[C@H]2CC1

Test system: Pseudomonas aeruginosa
Assay: In vitro in vitro inhibitory activity against Pseudomonas aeruginosa X258
Type: functional
Summary of the method: as §1

MIC [µg/mL]	Compound
128 (≈ 335 µM)	COC(=O)C1=C(C(=O)O)N2C(=O)[C@@H](NC(=O)Cc3cccs3)[C@H]2SC1

Test system: Haemophilus influenzae
Assay: In vitro inhibitory activity against Haemophilus influenza C.L
Type: functional
Summary of the method: as §1

MIC [µg/mL]	Compound
2 (≈ 5.42 µM)	O=C(COc1ccccc1)N[C@@H]1C(=O)N2C(C(=O)O)=C(Cl)CS[C@H]12
2 (≈ 5.23 µM)	COC(=O)C1=C(C(=O)O)N2C(=O)[C@@H](NC(=O)Cc3cccs3)[C@H]2SC1
0.5 (≈ 1.1 µM)	CO/N=C(\C(=O)N[C@@H]1C(=O)N2C(C(=O)[O-])=C(C[n+]3ccccc3)CC[C@H]12)c1csc(N)n1
0.5 (≈ 1.43 µM)	N[C@@H](C(=O)N[C@@H]1C(=O)N2C(C(=O)O)=C(Cl)CC[C@H]12)c1ccccc1 [LORACARBEF ANHYDROUS]
1 (≈ 2.74 µM)	COC(=O)C1=C(C(=O)O)N2C(=O)[C@@H](NC(=O)Cc3cccs3)[C@H]2CC1

Test system: Providencia rettgeri
Assay: In vitro inhibitory activity against Proteus rettgeri C24
Type: functional
Summary of the method: as §1

MIC [µg/mL]	Compound
128 (≈ 347 µM)	O=C(COc1ccccc1)N[C@@H]1C(=O)N2C(C(=O)O)=C(Cl)CS[C@H]12
128 (≈ 335 µM)	COC(=O)C1=C(C(=O)O)N2C(=O)[C@@H](NC(=O)Cc3cccs3)[C@H]2SC1
0.06 (≈ 0.131 µM)	CO/N=C(\C(=O)N[C@@H]1C(=O)N2C(C(=O)[O-])=C(C[n+]3ccccc3)CC[C@H]12)c1csc(N)n1
128 (≈ 366 µM)	N[C@@H](C(=O)N[C@@H]1C(=O)N2C(C(=O)O)=C(Cl)CC[C@H]12)c1ccccc1 [LORACARBEF ANHYDROUS]
8 (≈ 22 µM)	COC(=O)C1=C(C(=O)O)N2C(=O)[C@@H](NC(=O)Cc3cccs3)[C@H]2CC1

Test system: Klebsiella pneumoniae
Assay: In vitro inhibitory activity against Klebsiella X26
Type: functional
Summary of the method: as §1

MIC [µg/mL]	Compound
8 (≈ 21.7 µM)	O=C(COc1ccccc1)N[C@@H]1C(=O)N2C(C(=O)O)=C(Cl)CS[C@H]12
2 (≈ 5.23 µM)	COC(=O)C1=C(C(=O)O)N2C(=O)[C@@H](NC(=O)Cc3cccs3)[C@H]2SC1
0.03 (≈ 0.0657 µM)	CO/N=C(\C(=O)N[C@@H]1C(=O)N2C(C(=O)[O-])=C(C[n+]3ccccc3)CC[C@H]12)c1csc(N)n1
0.25 (≈ 0.715 µM)	N[C@@H](C(=O)N[C@@H]1C(=O)N2C(C(=O)O)=C(Cl)CC[C@H]12)c1ccccc1 [LORACARBEF ANHYDROUS]
0.25 (≈ 0.686 µM)	COC(=O)C1=C(C(=O)O)N2C(=O)[C@@H](NC(=O)Cc3cccs3)[C@H]2CC1

Test system: Pseudomonas aeruginosa
Assay: In vitro inhibitory activity against Pseudomonas aeruginosa X258
Type: functional
Summary of the method: as §1

MIC [µg/mL]	Compound
128 (≈ 347 µM)	O=C(COc1ccccc1)N[C@@H]1C(=O)N2C(C(=O)O)=C(Cl)CS[C@H]12
2 (≈ 4.38 µM)	CO/N=C(\C(=O)N[C@@H]1C(=O)N2C(C(=O)[O-])=C(C[n+]3ccccc3)CC[C@H]12)c1csc(N)n1
128 (≈ 366 µM)	N[C@@H](C(=O)N[C@@H]1C(=O)N2C(C(=O)O)=C(Cl)CC[C@H]12)c1ccccc1 [LORACARBEF ANHYDROUS]
128 (≈ 351 µM)	COC(=O)C1=C(C(=O)O)N2C(=O)[C@@H](NC(=O)Cc3cccs3)[C@H]2CC1

Test system: Staphylococcus aureus
Assay: In vitro inhibitory activity against Staphylococcus aureus X1.1
Type: functional
Summary of the method: as §1

MIC [µg/mL]	Compound
0.25 (≈ 0.678 µM)	O=C(COc1ccccc1)N[C@@H]1C(=O)N2C(C(=O)O)=C(Cl)CS[C@H]12
0.5 (≈ 1.31 µM)	COC(=O)C1=C(C(=O)O)N2C(=O)[C@@H](NC(=O)Cc3cccs3)[C@H]2SC1
4 (≈ 8.76 µM)	CO/N=C(\C(=O)N[C@@H]1C(=O)N2C(C(=O)[O-])=C(C[n+]3ccccc3)CC[C@H]12)c1csc(N)n1
2 (≈ 5.72 µM)	N[C@@H](C(=O)N[C@@H]1C(=O)N2C(C(=O)O)=C(Cl)CC[C@H]12)c1ccccc1 [LORACARBEF ANHYDROUS]
0.25 (≈ 0.686 µM)	COC(=O)C1=C(C(=O)O)N2C(=O)[C@@H](NC(=O)Cc3cccs3)[C@H]2CC1

Test system: Streptococcus pyogenes
Assay: In vitro inhibitory activity against Streptococcus pyogenes Park
Type: functional
Summary of the method: as §1

MIC [µg/mL]	Compound
0.25 (≈ 0.678 µM)	O=C(COc1ccccc1)N[C@@H]1C(=O)N2C(C(=O)O)=C(Cl)CS[C@H]12
0.03 (≈ 0.0784 µM)	COC(=O)C1=C(C(=O)O)N2C(=O)[C@@H](NC(=O)Cc3cccs3)[C@H]2SC1
0.015 (≈ 0.0329 µM)	CO/N=C(\C(=O)N[C@@H]1C(=O)N2C(C(=O)[O-])=C(C[n+]3ccccc3)CC[C@H]12)c1csc(N)n1
1 (≈ 2.86 µM)	N[C@@H](C(=O)N[C@@H]1C(=O)N2C(C(=O)O)=C(Cl)CC[C@H]12)c1ccccc1 [LORACARBEF ANHYDROUS]
